Laboratory results as given in ChEMBL document CHEMBL3612036, “Design, Synthesis, and Cardioprotective Effects of N-Mercapto-Based Hydrogen Sulfide Donors” (J Med Chem, 2015).
Active and inactive are the calls of the source. No cut-off for these calls is given here.

Legend:
H9c2 [1] = test: Cytoprotective activity against H2O2-induced cell damage in rat H9c2 cells at 160 uM incubated for 1 hr before H2O2 challenge for 5 hrs by CCK8 assay; type: functional, cell-based
In short: (§1)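 H9c2 cells (high-glucose DMEM, 10% FBS, 37 °C, 5% CO2) were preincubated 1 h with test agent, washed with PBS, then exposed to H2O2 (400 μM) for 5 h. Viability was read by CCK-8 (1:10 dilution, 3 h at 37 °C, absorbance 450 nm). The mean OD of 4 wells was expressed as % of control. Experiments were done in triplicate.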

Mus musculus [2] = test: Effect on area-at-risk per left ventricle in C57BL6/J mouse model of myocardial ischemia/reperfusion at 50 and 100 ug/kg dosed through direct intracardiac injection at time of reperfusion by TTC staining method; type: organism-based, Heart left ventricle; conditions: in vivo, 0.1 mg/kg
In short: (§2)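 Male C57BL/6J mice, 10–12 weeks old, anesthetised with pentobarbital (50 mg/kg) plus ketamine (60 mg/kg). Left coronary artery occluded with PE-10 tubing for 45 min. Single intracardiac injection at reperfusion; vehicle 0.5% v/v THF in sterile saline. Reperfusion lasted 24 h, then area-at-risk and infarct measured by Evans blue/TTC staining. n = 6–17 per group.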

Mus musculus [3] = test: Cardioprotective activity in C57BL6/J mouse model of myocardial ischemia/reperfusion assessed as reduction in circulating cardiac troponin-1 level at 50 ug/kg dosed through direct intracardiac injection at time of reperfusion; type: functional, organism-based; conditions: Heart
In short: (§3)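 Male C57BL/6J mice, 10–12 weeks old, were anesthetized with pentobarbital (50 mg/kg) plus ketamine (60 mg/kg). The left coronary artery was occluded for 45 min. At reperfusion, donor was injected intracardiac: dissolved in THF, diluted in sterile saline to 0.05 or 0.1 mg/mL, final 0.5% v/v THF. Vehicle was 0.5% THF in saline. Tail-vein blood was drawn at 4 h reperfusion for troponin I.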

Mus musculus [4] = test: Cardioprotective activity in C57BL6/J mouse model of myocardial ischemia/reperfusion assessed as reduction in infarct size per area-at-risk at 50 ug/kg dosed through direct intracardiac injection at time of reperfusion by TTC staining method; type: functional; conditions: Myocardium; in short: as §2
H9c2 [5] = test: Cytotoxicity against rat H9c2 cells assessed as reduction in cell viability at <40 uM incubated for 1 hr by CCK8 assay; type: cell-based; conditions: h9c2, 1 h
In short: (§4)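 H9c2 cells (high-glucose DMEM, 10% FBS, 37 °C, 5% CO2) were exposed 1 h to donor over 20–160 μM, either alone or with 480 μM cysteine, then washed twice with PBS. Viability was measured by CCK-8 (1:10 dilution, 3 h at 37 °C, absorbance 450 nm). The mean OD of 4 wells was expressed as % of control, in triplicate.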

H9c2 [6] = test: Cytoprotective activity against H2O2-induced cell damage in rat H9c2 cells at 160 uM pre-incubated for 1 hr before H2O2 challenge for 5 hrs in presence of 480 uM cysteine by LDH release assay; type: functional, cell-based
In short: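 H9c2 cells at about 70% confluence were preconditioned 1 h with donor plus cysteine (480 μM), then treated with H2O2 (400 μM) for 5 h. Extracellular LDH was measured in supernatant; intracellular LDH in lysate made with 2% Triton X-100 in DMEM. Kit reaction ran 10 min at room temperature, read at 490/600 nm. % release = extracellular/(extracellular+intracellular). Run 4 times.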

[7] = GSH-induced H2S release assessed as peak H2S level in pH 7.4 PBS buffer containing 10% THF incubated for 2 hrs at room temperature in presence of cysteine by methylene blue based UV-Vis spectrometry; type: physicochemical; conditions: pH 7.4, 2 h
In short: (§5)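 Donor (30 mM THF stock; 0.1 mM final) was added to PBS (pH 7.4, 50 mM)/THF 9:1 containing the stated thiol, at room temperature for 2 h. 1.0 mL aliquots were taken periodically into methylene blue cocktail (zinc acetate, N,N-dimethyl-p-phenylenediamine in HCl, FeCl3 in HCl) and reacted 15 min. Absorbance was read at 670 nm and H2S quantified against a Na2S calibration curve; peak concentration and peak time were recorded.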

[8] = […] peak time for H2S release in pH 7.4 PBS buffer containing 10% THF incubated for 2 hrs at room temperature in presence of cysteine by methylene blue based UV-Vis spectrometry; type: physicochemical; conditions: pH 7.4, 2 h; in short: as §5
Mus musculus [9] = test: Cardioprotective activity in C57BL6/J mouse model of myocardial ischemia/reperfusion assessed as reduction in circulating cardiac troponin-1 level at 100 ug/kg dosed through direct intracardiac injection at time of reperfusion; type: functional, organism-based; conditions: Heart; in short: as §3
[10] = […] peak time for H2S release in pH 7.4 PBS buffer containing 10% THF incubated for 2 hrs at room temperature in presence of 1 mM GSH by methylene blue based UV-Vis spectrometry; type: physicochemical; conditions: pH 7.4, 2 h; in short: as §5
Mus musculus [11] = test: Cardioprotective activity in C57BL6/J mouse model of myocardial ischemia/reperfusion assessed as reduction in infarct size per area-at-risk at 100 ug/kg dosed through direct intracardiac injection at time of reperfusion by TTC staining method; type: functional; conditions: Myocardium; in short: as §2
H9c2 [12] = test: Cytoprotective activity against H2O2-induced cell damage in rat H9c2 cells assessed as reduction in mitochondrial membrane potential loss at 160 uM pre-incubated for 1 hr before H2O2 challenge for 5 hrs in presence of 480 uM cysteine by Rh123 dye based fluorescent microscopy; type: functional
In short: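 H9c2 cells were grown in high-glucose DMEM with 10% FBS at 37 °C, 5% CO2. They were pretreated 1 h with donor plus cysteine (480 μM), then given H2O2 (400 μM) for 5 h. Rh123 (10 mg/L) was added for 15 min at 37 °C. Fluorescence microscopy gave mean Rh123 intensity from four random fields.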

H9c2 [13] = test: Cytotoxicity against rat H9c2 cells assessed as reduction in cell viability at >80 uM incubated for 1 hr by CCK8 assay; type: cell-based; conditions: h9c2, 1 h; in short: as §4
[14] = GSH-induced H2S release assessed as peak H2S level in pH 7.4 PBS buffer containing 10% THF incubated for 2 hrs at room temperature in presence of 1 mM GSH by methylene blue based UV-Vis spectrometry; type: physicochemical; conditions: pH 7.4, 2 h; in short: as §5
H9c2 [15] = test: Cytotoxicity against rat H9c2 cells assessed as reduction in cell viability at 160 uM in presence of 480 uM cysteine incubated for 1 hr by CCK8 assay; type: cell-based; conditions: h9c2, 1 h; in short: as §4
Mus musculus [16] = test: Cardioprotective activity in C57BL6/J mouse model of myocardial ischemia/reperfusion assessed as reduction in infarct size per area-at-risk dosed through direct intracardiac injection at time of reperfusion by TTC staining method; type: functional, organism-based; conditions: Myocardium; in short: as §2
[17] = Induction of […] release in pH 7.4 PBS buffer containing 10% THF incubated for 2 hrs at room temperature in presence of 0.5 mM cysteine by methylene blue based UV-Vis spectrometry; type: physicochemical; conditions: pH 7.4, 2 h; in short: as §5
[18] = Induction of […] release in pH 7.4 PBS buffer containing 10% THF incubated for 2 hrs at room temperature in presence of 2 mM cysteine by methylene blue based UV-Vis spectrometry; type: physicochemical; conditions: pH 7.4, 2 h; in short: as §5
H9c2 [19] = test: Cytoprotective activity against H2O2-induced cell damage in rat H9c2 cells at 480 uM incubated for 1 hr before H2O2 challenge for 5 hrs by CCK8 assay; type: functional, cell-based; in short: as §1

Row | Structure (SMILES) | Activity [7] [µM] | Time [8] [min] | Time [10] [min] | Activity [14] [µM] | also measured
1 | O=C(N[C@@H](CS)C(=O)O)c1ccccc1 | – | – | – | – | Activity (H9c2 [1]): inactive
2 | O=C(NSC(=O)c1ccc(F)cc1)c1ccccc1 | 39.5 | 50 | 55 | 40.6 | Activity (Mus musculus [2]): Non-toxic; inhibition (Mus musculus [3]): Active; inhibition in vivo at 0.05 mg/kg (Mus musculus [4]): 50%; Activity (H9c2 [5]): Non-toxic; Activity (H9c2 [6]): Active; inhibition (Mus musculus [9]): Active; inhibition in vivo at 0.1 mg/kg (Mus musculus [11]): 50%; Activity (H9c2 [12]): Active; Activity (H9c2 [13]): Toxic; Activity (H9c2 [15]): Non-toxic; inhibition (Mus musculus [16]): Dose-dependent effect
3 | O=C(NSC(=O)c1ccccc1)c1ccccc1 | 55.8 | 55 | 65 | 51.2 | Activity (Mus musculus [2]): Non-toxic; Activity (H9c2 [5]): Non-toxic; Activity (H9c2 [6]): Active; inhibition in vivo at 0.1 mg/kg (Mus musculus [11]): 35%; Activity (H9c2 [12]): Active; Activity (H9c2 [13]): Toxic; Activity [17]: Not Active; Activity [18]: Active; Activity (H9c2 [15]): Non-toxic; inhibition (Mus musculus [16]): Dose-dependent effect
4 | N[C@@H](CS)C(=O)O | – | – | – | – | Activity (H9c2 [19]): inactive
5 | O=C(NSC(=O)c1ccccc1)Nc1ccccc1 | 21.5 | 95 | 110 | 29.9 | –
6 | COc1ccc(C(=O)SNC(=O)c2ccccc2)cc1 | 41.8 | 60 | 65 | 46.8 | Activity (H9c2 [5]): Non-toxic; Activity (H9c2 [6]): Active; Activity (H9c2 [12]): Active; Activity (H9c2 [13]): Toxic; Activity (H9c2 [15]): Non-toxic
7 | O=C(NSC(=O)c1ccccc1)Nc1ccc(Cl)cc1 | 10.7 | 110 | 120 | 20.9 | –
8 | NC(=O)c1ccccc1 | – | – | – | – | Activity (H9c2 [1]): inactive
9 | CC(=O)Oc1ccccc1C(=O)NSC(=O)c1ccccc1 | 35.1 | 60 | 60 | 44.5 | –
10 | O=C(NSC(=O)c1ccccc1)c1cccc(Cl)c1 | 25.2 | 60 | 70 | 29.9 | –
11 | O=C(NSC(=O)C1CCCC1)c1ccccc1 | 40.9 | 60 | 65 | 49.9 | –
12 | CC(C(=O)SNC(=O)c1ccccc1)c1ccccc1 (stereo not given) | 48.2 | 60 | 70 | 55.6 | –
